A short description of data set [1]: In vitro microsomal incubation, rat liver microsomes. To be noted: for formation of 2,4,6-TBP as a result of biotransformation: rat liver microsomes.
Data set [2] in a line: In vitro microsomal incubation, human liver microsomes. The settings on record: for formation of 2,4,6-TBP as a result of biotransformation: human liver microsomes; for share of the total TTBP-TAZ metabolite concentrations: metabolite formed from TTBP-TAZ in liver microsome incubations, target screening. For orientation: Liver microsomes are vesicles of endoplasmic reticulum, rich in cytochrome P450 enzymes.

The conditions of data set [3]: animal studies; ref Mörck et al., 2003; cited from earlier work.
The conditions of data set [4]: human; for share of the total TTBP-TAZ metabolite concentrations: 2 h.
For another data set, the system named is RXRα. In words: Hepatic mRNA expression. The settings on record: rat liver; 250 mg/kg bw/day by gavage, 7 days; vs control. The class given is in vivo, Sprague-Dawley rat. An outline of the steps: (§1)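 Male Sprague-Dawley rats (4 weeks old, 7-day quarantine) were randomised to a corn-oil control or test compound at 250 mg/kg bw/day in corn oil by oral gavage for 7 days, n = 5 per group. Liver was taken at sacrifice. mRNA was measured by quantitative real-time PCR, normalised to β2 microglobulin (B2m), with relative expression by 2−ΔΔCt. Mean ± SE reported; significance at p 0.05.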

A further data set relates to ANGPTL4. In words: Hepatic mRNA expression. Type of data set: in vivo, Sprague-Dawley rat. The settings on record: rat liver; 250 mg/kg bw/day by gavage, 7 days; vs control. An outline of the steps:
as §1

The subject of another data set is LXR. In words: Hepatic mRNA expression. Type of data set: in vivo, Sprague-Dawley rat. To be noted: rat liver; 250 mg/kg bw/day by gavage, 7 days; vs control. An outline of the steps: as §1
The subject of the next data set is PXR. In words: Hepatic mRNA expression. Type of data set: in vivo, Sprague-Dawley rat.
For a further data set, the system named is VEGF. Briefly: Hepatic mRNA expression. Type of data set: in vivo, Sprague-Dawley rat. The settings on record: rat liver; 250 mg/kg bw/day by gavage, 7 days; vs control. An outline of the steps:
as §1

In the next data set the test system is PPARγ. In words: Hepatic mRNA expression. Type of data set: in vivo, Sprague-Dawley rat. The settings on record: rat liver; 250 mg/kg bw/day by gavage, 7 days; vs control. An outline of the steps:
as §1

For the next data set, the system named is LPL. In words: Hepatic mRNA expression. The class given is in vivo, Sprague-Dawley rat. The settings on record: rat liver; 250 mg/kg bw/day by gavage, 7 days; vs control. An outline of the steps: as §1
Another data set deals with PPARδ. In words: Hepatic mRNA expression. Type of data set: in vivo, Sprague-Dawley rat. To be noted: rat liver; 250 mg/kg bw/day by gavage, 7 days; vs control. An outline of the steps:
as §1

For a further data set, the system named is THRβ. In words: Hepatic mRNA expression. To be noted: rat liver; 250 mg/kg bw/day by gavage, 7 days; vs control. The class given is in vivo, Sprague-Dawley rat. An outline of the steps:
as §1

Another data set relates to RXRβ. In words: Hepatic mRNA expression. Type of data set: in vivo, Sprague-Dawley rat. To be noted: rat liver; 250 mg/kg bw/day by gavage, 7 days; vs control. An outline of the steps: as §1
The test system of another data set is RXRγ. In words: Hepatic mRNA expression. To be noted: rat liver; 250 mg/kg bw/day by gavage, 7 days; vs control. The class given is in vivo, Sprague-Dawley rat. An outline of the steps: as §1
The test system of a further data set is TSH. Briefly: Hepatic mRNA expression. The class given is in vivo, Sprague-Dawley rat. To be noted: rat liver; 250 mg/kg bw/day by gavage, 7 days; vs control. An outline of the steps:
as §1

Data set [5] in a line: Relative body, liver and thyroid weights of exposed rats. The class given is in vivo, Sprague-Dawley rat. The settings on record: 250 mg/kg bw/day by gavage, 7 days, vs control (Table S2).
The next data set has as its system INFγ. Briefly: Hepatic mRNA expression. Type of data set: in vivo, Sprague-Dawley rat. To be noted: rat liver; 250 mg/kg bw/day by gavage, 7 days; vs control. An outline of the steps:
as §1

A further data set deals with IL-6. In words: Hepatic mRNA expression. Type of data set: in vivo, Sprague-Dawley rat. The settings on record: rat liver; 250 mg/kg bw/day by gavage, 7 days; vs control. An outline of the steps:
as §1

In a further data set the test system is HIF1α. In words: Hepatic mRNA expression. The class given is in vivo, Sprague-Dawley rat. The settings on record: rat liver; 250 mg/kg bw/day by gavage, 7 days; vs control. An outline of the steps: as §1
For the next data set, the system named is PLIN. Briefly: Hepatic mRNA expression. Type of data set: in vivo, Sprague-Dawley rat. To be noted: rat liver; 250 mg/kg bw/day by gavage, 7 days; vs control.
The subject of a further data set is HOMX1. Briefly: Hepatic mRNA expression. The class given is in vivo, Sprague-Dawley rat. The settings on record: rat liver; 250 mg/kg bw/day by gavage, 7 days; vs control. An outline of the steps: as §1
The test system of the next data set is TNFα. In words: Hepatic mRNA expression. The class given is in vivo, Sprague-Dawley rat. To be noted: rat liver; 250 mg/kg bw/day by gavage, 7 days; vs control. An outline of the steps: as §1
Another data set deals with SOD1. Briefly: Hepatic mRNA expression. The class given is in vivo, Sprague-Dawley rat. To be noted: rat liver; 250 mg/kg bw/day by gavage, 7 days; vs control. An outline of the steps: as §1
A further data set concerns CAT. Briefly: Hepatic mRNA expression. The class given is in vivo, Sprague-Dawley rat. To be noted: rat liver; 250 mg/kg bw/day by gavage, 7 days; vs control. An outline of the steps: as §1
The conditions of data set [6]: rat.
The next data set concerns AhR. In words: Hepatic mRNA expression. Type of data set: in vivo, Sprague-Dawley rat. The settings on record: rat liver; 250 mg/kg bw/day by gavage, 7 days; vs control. An outline of the steps:
as §1

For a further data set, the system named is TG. Briefly: Hepatic mRNA expression. The settings on record: rat liver; 250 mg/kg bw/day by gavage, 7 days; vs control. The class given is in vivo, Sprague-Dawley rat. An outline of the steps:
as §1

The test system of the next data set is MYC. In words: Hepatic mRNA expression. Type of data set: in vivo, Sprague-Dawley rat. To be noted: rat liver; 250 mg/kg bw/day by gavage, 7 days; compared to the 2,4,6 TBP exposure group.
A short description of data set [7]: Occurrence of TTBP-TAZ and 2,4,6-TBP in blood and liver of orally exposed rats. Also on record: species or system Sprague-Dawley rat. To be noted: in vivo, 250 mg/kg/day.
Another data set deals with AOX1. Briefly: Hepatic mRNA expression. To be noted: rat liver; 250 mg/kg bw/day by gavage, 7 days; vs control. The class given is in vivo, Sprague-Dawley rat. An outline of the steps: as §1

Where two headings read alike, the source gives them in different places.

Turning to `Brc1c(Br)c(Br)c(CCc2c(Br)c(Br)c(Br)c(Br)c2Br)c(Br)c1Br` [DBDPE, decabromodiphenyl ethane], the “formation of 2,4,6-TBP as a result of biotransformation” value in [1] and in data set [2] was “not formed” each time. In addition, the excreted in feces in data set [3] is reported as 90%.

With `Oc1cc(Br)c(Br)cc1Br` [2,4,5-TBP, 2,4,5-Tribromophenol], the “share of the total TTBP-TAZ metabolite concentrations” value (from here on “share”) in data set [4] (pH 7.4) worked out at 12.6%.

Regarding `Oc1c(Br)cc(Br)cc1Br` [2,4,6-TBP, 2,4,6-Tribromophenol], in the data set with RXRα, the “RXRα mRNA expression” value was “significantly downregulated”. In addition, the “ANGPTL4 mRNA expression” value with ANGPTL4 is listed as “significantly inhibited”. Also, in the data set on LXR, the “LXR mRNA expression” value was “significantly downregulated”. The “PXR mRNA expression” value in the data set with PXR (rat liver, 250 mg/kg bw/day by gavage, 7 days, vs control) is on record as “significantly downregulated”. In addition, in the data set on VEGF, the “VEGF mRNA expression” value was “significantly inhibited”. Besides, the “PPARγ mRNA expression” value with PPARγ was “significantly downregulated”. Also, the “LPL mRNA expression” value with LPL is “significantly inhibited”. In addition, the “PPARδ mRNA expression” value with PPARδ is “significantly downregulated”. Also, in data set [2], the “share” value turned out to be 87%. For the same compound, in [2] (metabolites of TTBP-TAZ incubation), the “concentration ratio of 2,4,6-TBP to 2,4,5-TBP” value amounted to 6.9. The “THRβ mRNA expression” value with THRβ is “significantly inhibited”. Further, the “RXRβ mRNA expression” value with RXRβ was “significantly downregulated”. For the same compound, in the data set with RXRγ, the “RXRγ mRNA expression” value is “significantly downregulated”. For the same compound, the “TSH mRNA expression” value with TSH was “significantly induced”. Moreover, in data set [5], the “relative body, liver, and thyroid weights” value was “No significant difference”. Besides, in the data set on INFγ, the “INFγ mRNA expression” value was “significantly decreased”. For the same compound, in the data set on IL-6, the “IL-6 mRNA expression” value is “significantly decreased”. Also, the “HIF1α mRNA expression” value in the data set on HIF1α is on record as “significantly inhibited”. Moreover, the “PLIN mRNA expression, fold change” value in the data set with PLIN is on record as 2.4 fold. In addition, the “HOMX1 mRNA expression” value in the data set on HOMX1 is given as “significantly inhibited”. Besides, in the data set on TNFα, the “TNFα mRNA expression” value is “significantly decreased”. Moreover, the “SOD1 mRNA expression” value in the data set on SOD1 is recorded as “significantly inhibited”. Moreover, the “CAT mRNA expression” value with CAT is listed as “significantly inhibited”.

On to `Oc1ccc(Br)cc1Br` [2,4-DBP, 2,4-dibromophenol], for which the “share” value in data set [2] was determined as 0.19%.

For the compound `CC(C)(c1cc(Br)c(O)c(Br)c1)c1cc(Br)c(O)c(Br)c1` [TBBPA, tetrabromobisphenol A], the “formation of 2,4,6-TBP as a result of biotransformation” value in data set [1] and in data set [2] was “not formed” in each case.

With `COc1c(Br)cc(Br)cc1Br` [2,4,6-TBA, 2,4,6-tribromoanisole], the “share” value in data set [4] (pH 7.4) is reported as 0.02%.

Regarding `Brc1cc(Br)c(Oc2nc(Oc3c(Br)cc(Br)cc3Br)nc(Oc3c(Br)cc(Br)cc3Br)n2)c(Br)c1` [TTBP-TAZ, 2,4,6-tris-(2,4,6-tribromophenoxy)-1,3,5-triazine], the half-life (usually the time in which the quantity being followed falls by half) in data set [1] (Sprague-Dawley, rat, liver microsomes, pH 7.4) is 132 min; in [2] (human, liver microsomes, pH 7.4), 66 min. For the same compound, the “RXRα mRNA expression” value with RXRα is “downregulated significantly”. The “ANGPTL4 mRNA expression” value with ANGPTL4 is given as “significantly inhibited”. For the same compound, the “PXR mRNA expression” value in the data set on PXR (rat, in vivo, 250 mg/kg/day) was “downregulated significantly”. In addition, the “VEGF mRNA expression” value in the data set on VEGF was “significantly inhibited”. For the same compound, the “2,4,6-TBP formation rate” value in data set [6] (Sprague-Dawley, pH 7.4) stood at 0.77 mL/h/mg; in [4] (pH 7.4) it was 1.34 mL/h/mg. Moreover, the entries for the “In vitro intrinsic clearance rate (CLint), depletion” value in data set [6] (microsomes) and in data set [4] (microsomes) were 0.32 mL/h/mg and 0.62 mL/h/mg, respectively. Further, the “LPL mRNA expression” value in the data set with LPL is given as “significantly inhibited”. For the same compound, the “AhR mRNA expression, fold change compared to control” value with AhR came to 18 fold. The “RXRβ mRNA expression” value in the data set on RXRβ is on record as “downregulated significantly”. Besides, the “RXRγ mRNA expression” value with RXRγ is reported as “downregulated significantly”. In the data set with TG, the “TG mRNA expression” value is recorded as “inhibition”. In addition, in the data set with MYC, the “MYC mRNA expression” value is “significantly induced”. Moreover, in the data set with TSH, the “TSH mRNA expression” value is recorded as “significantly induced”. For the same compound, in data set [7] (male, Sprague-Dawley, 7 days), the “concentration of 2,4,6-TBP in rat blood” value is recorded as 50 ± 14 μg/g lipid weight (lw). Besides, in [7] (male, Sprague-Dawley, 7 days), the “concentration of 2,4,6-TBP in rat liver” value is on record as 270 ± 110 μg/g lipid weight (lw). The “TTBP-TAZ detected in blood samples” value in data set [7] (rat) is recorded as “no TTBP-TAZ was detected”. Moreover, the “TTBP-TAZ detected in liver samples” value in data set [7] (rat) is recorded as “no TTBP-TAZ was detected”. Besides, in the data set with AOX1, the “AOX1 mRNA expression” value was “significantly inhibited”. Moreover, the “INFγ mRNA expression” value with INFγ was “significantly reduced”. Further, in the data set on HIF1α, the “HIF1α mRNA expression” value was “significantly inhibited”. The “PLIN mRNA expression, fold change” value in the data set with PLIN is on record as 28 fold. Besides, the “HOMX1 mRNA expression” value in the data set with HOMX1 is “significantly inhibited”. Besides, the “TNFα mRNA expression” value in the data set with TNFα was “significantly reduced”. In the data set on SOD1, the “SOD1 mRNA expression” value is on record as “significantly inhibited”. Also, the “CAT mRNA expression” value with CAT was “significantly inhibited”.

The values above are taken from paper PMC8688301 (Environment international, 2021).
